Active and inactive are the calls of the source. The calls are words filed in the database; no cut-off is given here.
Columns and labels:
Assay type in all cases: functional, cell-based
PC-3M [1] = experiment: Anti-invasive activity against human PC3M cells at 50 nM
PC-3M [2] = experiment: Antiproliferative activity against human PC3M cells at 5 to 50 nM by MTT assay
PC-3M [3] = experiment: Effect on paracellular permeability of calcitonin-treated human PC3M cells
In short: (§1)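 PC-3M grown at confluency on Transwell filters in complete medium until TER developed. Tetramethylrhodamine-dextran (4 kDa, 1 mg/mL in HBSS) added to upper chamber, HBSS in lower.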

PC-3M [4] = experiment: Effect on calcitonin-stimulated decrease in transepithelial resistance in human PC3M cells
In short: (§2)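 PC-3M plated at confluency on Transwell filters (0.4 µm pores) in complete medium with 25 mM Hepes, pH 7.4. Cultured with or without CT (50 nM). TER measured in duplicate wells every 12 h with a voltohmmeter. Values blank-subtracted (filter plus bathing medium) and normalized to filter area.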

PC-3M [5] = experiment: Effect on baseline transepithelial resistance in human PC3M cells; in short: as §2
PC-3M [6] = experiment: Effect on paracellular permeability of human PC3M cells; in short: as §1
PC-3M [7] = experiment: Cytotoxicity against human PC3M cells at 50 nM by MTT assay

SMILES	Activity (PC-3M [1])	Activity (PC-3M [2])	other results
C/C1=C\[C@H](OC(=O)NCCCl)C[C@@](C)(O)/C=C/[C@H](C(C)C)CC/C(C)=C/CC1	Active	Active	–
CCNC(=O)O[C@H]1/C=C(\C)CC/C=C(\C)CC[C@@H](C(C)C)/C=C/[C@](C)(O)C1	Active	Active	Activity (PC-3M [3]): Active; Activity (PC-3M [4]): Active; Activity (PC-3M [5]): Active; Activity (PC-3M [6]): Active
C/C1=C\[C@H](OC(=O)NCc2ccccc2)C[C@@](C)(O)/C=C/[C@H](C(C)C)CC/C(C)=C/CC1	Active	Active	–
C/C1=C\[C@H](O)C[C@@](C)(O)/C=C/[C@H](C(C)C)C[C@@H](O)/C(C)=C/CC1	Active	–	Activity (PC-3M [7]): inactive
C/C1=C\[C@H](O)C[C@@](C)(O)/C=C/[C@H](C(C)C)CC/C(CO)=C/CC1	Active	–	–
C/C1=C\C[C@@H](O)/C(C)=C/[C@H](O)C[C@@](C)(O)/C=C/[C@H](C(C)C)CC1	Active	–	–
C/C1=C\CC/C(CO)=C/[C@H](O)C[C@@](C)(O)/C=C/[C@H](C(C)C)CC1	Active	–	–

Source: ChEMBL document CHEMBL1143960
